Data from ChEMBL document CHEMBL2311406, “Structure-based design of high-affinity macrocyclic peptidomimetics to block the menin-mixed lineage leukemia 1 (MLL1) protein-protein interaction” (J Med Chem, 2013).
*1 amine or outer side, *2 acyl side, *3 side chain or, on linkers, in order; H or OH if unused. Where a SMILES comes first, the peptide text is derived from it. Bridges are numbered along the chain shown (N, C = ends). [ ]: non-standard residue; d: D form. The star is where a group is joined. 5FAM = O=C1OC2(c3ccc(O)cc3Oc3cc(O)ccc32)c2ccc(C(=O)*)cc21; Ala(indol-2-yl) = N[C@@H](Cc1cc2ccccc2[nH]1)C(=O)O; Phe(3-CF3) = N[C@@H](Cc1cccc(C(F)(F)F)c1)C(=O)O; Phe(3-Ph) = N[C@@H](Cc1cccc(-c2ccccc2)c1)C(=O)O; hhhhLys = O=C([C@H](CCCCCCCCN[*:3])N[*:1])[*:2]; X2 = CC(C)Cc1cccc(C[C@H](N[*:1])C(=O)[*:2])c1; Phe(3,5-F2) = N[C@@H](Cc1cc(F)cc(F)c1)C(=O)O; X1 = CCc1cccc(C[C@H](N[*:1])C(=O)[*:2])c1; Phe(3-Cl) = N[C@@H](Cc1cccc(Cl)c1)C(=O)O; Phe(4-Cl) = N[C@@H](Cc1ccc(Cl)cc1)C(=O)O; NH(CH2)9CO = O=C(CCCCCCCCCN[*:1])[*:2]; Phe(2-Cl) = N[C@@H](Cc1ccccc1Cl)C(=O)O; Phe(3-F) = N[C@@H](Cc1cccc(F)c1)C(=O)O; Phe(3-Me) = Cc1cccc(C[C@H](N)C(=O)O)c1; Phe(4-F) = N[C@@H](Cc1ccc(F)cc1)C(=O)O; Phe(2-F) = N[C@@H](Cc1ccccc1F)C(=O)O; Cha = N[C@@H](CC1CCCCC1)C(=O)O; Ahp(2) = CCCCC[C@H](N)C(=O)O; hLys = NCCCCC[C@H](N)C(=O)O; AEEEA = NCCOCCOCCOCC(=O)O; Ac5c = NC1(C(=O)O)CCCC1; Abu = CC[C@H](N)C(=O)O; Ac4c = NC1(C(=O)O)CCC1; Ac3c = NC1(C(=O)O)CC1; Aib = CC(C)(N)C(=O)O

target: T1, Menin (Homo sapiens, UniProt O00255); assay: Binding affinity to menin (unknown origin) after 60 mins by fluorescence polarization assay
T1 sequence (O00255 whole entry): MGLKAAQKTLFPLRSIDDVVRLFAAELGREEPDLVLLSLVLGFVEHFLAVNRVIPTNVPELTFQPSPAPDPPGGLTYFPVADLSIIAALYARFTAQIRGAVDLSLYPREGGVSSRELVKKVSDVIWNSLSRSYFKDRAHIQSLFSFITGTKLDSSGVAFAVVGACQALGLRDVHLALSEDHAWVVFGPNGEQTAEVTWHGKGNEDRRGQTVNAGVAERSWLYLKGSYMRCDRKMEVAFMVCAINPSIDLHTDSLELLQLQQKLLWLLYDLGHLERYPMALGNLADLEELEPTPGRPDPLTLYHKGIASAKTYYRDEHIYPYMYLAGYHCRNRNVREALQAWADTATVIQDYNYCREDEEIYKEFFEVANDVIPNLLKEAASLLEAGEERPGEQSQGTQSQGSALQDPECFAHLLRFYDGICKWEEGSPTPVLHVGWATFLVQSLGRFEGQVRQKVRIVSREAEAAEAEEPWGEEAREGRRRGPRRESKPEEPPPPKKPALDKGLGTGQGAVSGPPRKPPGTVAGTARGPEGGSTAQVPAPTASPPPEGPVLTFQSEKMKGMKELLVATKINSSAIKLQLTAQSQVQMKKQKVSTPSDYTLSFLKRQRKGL
Summary of the method: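 Competitive FP with fluorescein-labeled peptide tracers. Compound in DMSO (2% final) was added to a preincubated menin/tracer complex in 100 mM potassium phosphate pH 7.5 with 100 μg/mL bovine γ-globulin and 0.02% sodium azide. Menin/tracer/detergent were 30 nM/3 nM/0.005% Triton X-100 or 3 nM/2 nM/0.02% Tween-20. Ki was derived from the fitted IC50, probe Kd and assay concentrations.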

| Compound | IC50 | Ki | Kd |
| --- | --- | --- | --- |
| N=C(N)NCCC[C@@H]1NC(=O)C2(CCC2)NC(=O)[C@@H]2CCCN2C(=O)[C@H](Cc2ccc(F)cc2)NC(=O)[C@@H](N)CCCCCCCCNC(=O)[C@@H]2CCCN2C1=O (H-[hhhhLys][Phe(4-F)]P[Ac4c]RP; lactam 1-C) | 422 nM | 123 nM |  |
| CC[C@@H]1NC(=O)[C@@H]2CCCN2C(=O)[C@H](Cc2ccccc2)NC(=O)[C@@H](N)CCCCCCCCNC(=O)[C@@H]2CCCN2C(=O)[C@H](CCCNC(=N)N)NC1=O (H-[hhhhLys]FP[Abu]RP; lactam 1-C) | 10700 nM | 3180 nM |  |
| Ac-RFPARP-NH2 | 9570 nM | 2850 nM |  |
| CC(=O)N[C@@H](CCCNC(=N)N)C(=O)N[C@@H](Cc1c[nH]c2ccccc12)C(=O)N[C@H]1CCCCCNC(=O)[C@@H]2CCCN2C(=O)[C@H](CCCNC(=N)N)NC(=O)[C@H](C)NC(=O)[C@@H]2CCCN2C(=O)[C@H](Cc2ccccc2)NC1=O (Ac-RW[hLys]FPARP; lactam 3-C) | 514 nM | 136 nM |  |
| N=C(N)NCCC[C@@H]1NC(=O)C2(CCC2)NC(=O)[C@@H]2CCCN2C(=O)[C@H](Cc2ccc(Cl)cc2)NC(=O)[C@@H](N)CCCCCCCCNC(=O)[C@@H]2CCCN2C1=O (H-[hhhhLys][Phe(4-Cl)]P[Ac4c]RP; lactam 1-C) | 2010 nM | 549 nM |  |
| N=C(N)NCCC[C@@H]1NC(=O)C2(CCC2)NC(=O)[C@@H]2CCCN2C(=O)[C@H](Cc2cccc(Cl)c2)NC(=O)[C@@H](N)CCCCCCCCNC(=O)[C@@H]2CCCN2C1=O (H-[hhhhLys][Phe(3-Cl)]P[Ac4c]RP; lactam 1-C) | 159 nM | 44.6 nM |  |
| C[C@@H]1NC(=O)[C@@H]2CCCN2C(=O)[C@H](Cc2ccccc2)NC(=O)CCCCCCCCCNC(=O)[C@@H]2CCCN2C(=O)[C@H](CCCNC(=N)N)NC1=O (cyclo(ARP[NH(CH2)9CO]FP)) | 6450 nM | 1840 nM |  |
| N=C(N)NCCC[C@@H]1NC(=O)C2(CCC2)NC(=O)[C@@H]2CCCN2C(=O)[C@H](Cc2ccccc2Cl)NC(=O)[C@@H](N)CCCCCCCCNC(=O)[C@@H]2CCCN2C1=O (H-[hhhhLys][Phe(2-Cl)]P[Ac4c]RP; lactam 1-C) | 112 nM | 30 nM |  |
| C[C@@H]1NC(=O)[C@@H]2CCCN2C(=O)[C@H](Cc2ccccc2)NC(=O)[C@@H](N)CCCCCCCCNC(=O)[C@@H]2CCCN2C(=O)[C@H](CCCNC(=N)N)NC1=O (H-[hhhhLys]FPARP; lactam 1-C) | 665 nM | 197 nM |  |
| CCc1cccc(C[C@@H]2NC(=O)[C@@H](N)CCCCCCCCNC(=O)[C@@H]3CCCN3C(=O)[C@H](CCCNC(=N)N)NC(=O)C3(CCC3)NC(=O)[C@@H]3CCCN3C2=O)c1 (H-[hhhhLys][X1]P[Ac4c]RP; lactam 1-C) | 4610 nM | 1330 nM |  |
| Ac-RWRFPARP-NH2 | 232 nM | 71.1 nM |  |
| N=C(N)NCCC[C@@H]1NC(=O)C2(CCCC2)NC(=O)[C@@H]2CCCN2C(=O)[C@H](Cc2ccccc2)NC(=O)[C@@H](N)CCCCCCCCNC(=O)[C@@H]2CCCN2C1=O (H-[hhhhLys]FP[Ac5c]RP; lactam 1-C) | 6320 nM | 1660 nM |  |
| CC(=O)N[C@H]1CCCCCCCCNC(=O)[C@@H]2CCCN2C(=O)[C@H](CCCNC(=N)N)NC(=O)[C@H](C)NC(=O)[C@@H]2CCCN2C(=O)[C@H](Cc2ccccc2)NC1=O (Ac-[hhhhLys]FPARP; lactam 1-C) | 2160 nM | 586 nM |  |
| N=C(N)NCCC[C@@H]1NC(=O)C2(CCC2)NC(=O)[C@@H]2CCCN2C(=O)[C@H](Cc2cccc(C(F)(F)F)c2)NC(=O)[C@@H](N)CCCCCCCCNC(=O)[C@@H]2CCCN2C1=O (H-[hhhhLys][Phe(3-CF3)]P[Ac4c]RP; lactam 1-C) | 2520 nM | 725 nM |  |
| N=C(N)NCCC[C@@H]1NC(=O)C2(CCC2)NC(=O)[C@@H]2CCCN2C(=O)[C@H](Cc2ccccc2F)NC(=O)[C@@H](N)CCCCCCCCNC(=O)[C@@H]2CCCN2C1=O (H-[hhhhLys][Phe(2-F)]P[Ac4c]RP; lactam 1-C) | 102 nM | 27.5 nM |  |
| Ac-RWRFPAR-NH2 | 85300 nM | 25500 nM |  |

| Compound | IC50 | Ki | Kd |
| --- | --- | --- | --- |
| CC(=O)N[C@@H](CCCNC(=N)N)C(=O)N[C@@H](Cc1c[nH]c2ccccc12)C(=O)N[C@H]1CCCCCCCCNC(=O)[C@@H]2CCCN2C(=O)[C@H](CCCNC(=N)N)NC(=O)[C@H](C)NC(=O)[C@@H]2CCCN2C(=O)[C@H](Cc2ccccc2)NC1=O (Ac-RW[hhhhLys]FPARP; lactam 3-C) | 25 nM | 6.9 nM |  |
| N=C(N)NCCC[C@@H]1NC(=O)C2(CC2)NC(=O)[C@@H]2CCCN2C(=O)[C@H](Cc2ccccc2)NC(=O)[C@@H](N)CCCCCCCCNC(=O)[C@@H]2CCCN2C1=O (H-[hhhhLys]FP[Ac3c]RP; lactam 1-C) | 194 nM | 55.5 nM |  |
| N=C(N)NCCC[C@@H]1NC(=O)C2(CCC2)NC(=O)[C@@H]2CCCN2C(=O)[C@H](Cc2cccc(-c3ccccc3)c2)NC(=O)[C@@H](N)CCCCCCCCNC(=O)[C@@H]2CCCN2C1=O (H-[hhhhLys][Phe(3-Ph)]P[Ac4c]RP; lactam 1-C) | 39400 nM | 14000 nM |  |
| Ac-WRFPARP-NH2 | 1060 nM | 311 nM |  |
| N=C(N)NCCC[C@@H]1NC(=O)C2(CCC2)NC(=O)[C@@H]2CCCN2C(=O)[C@H](CC2CCCCC2)NC(=O)[C@@H](N)CCCCCCCCNC(=O)[C@@H]2CCCN2C1=O (H-[hhhhLys][Cha]P[Ac4c]RP; lactam 1-C) | 3330 nM | 862 nM |  |
| N=C(N)NCCC[C@H](NC(=O)COCCOCCOCCNC(=O)c1ccc2c(c1)C(=O)OC21c2ccc(O)cc2Oc2cc(O)ccc21)C(=O)N[C@@H](Cc1cc2ccccc2[nH]1)C(=O)N[C@H]1CCCCCCCCNC(=O)[C@@H]2CCCN2C(=O)[C@H](CCCNC(=N)N)NC(=O)C2(CCC2)NC(=O)[C@@H]2CCCN2C(=O)[C@H](Cc2cc(F)cc(F)c2)NC1=O ({5FAM-AEEEA}-R[Ala(indol-2-yl)][hhhhLys][Phe(3,5-F2)]P[Ac4c]RP; lactam 3-C) |  |  | 1.4 nM |
| CC(C)Cc1cccc(C[C@@H]2NC(=O)[C@@H](N)CCCCCCCCNC(=O)[C@@H]3CCCN3C(=O)[C@H](CCCNC(=N)N)NC(=O)C3(CCC3)NC(=O)[C@@H]3CCCN3C2=O)c1 (H-[hhhhLys][X2]P[Ac4c]RP; lactam 1-C) | 36000 nM | 11600 nM |  |
| Ac-RWRFPARPGTGRR-NH2 | 11.4 nM | 2.9 nM |  |
| CCCCC[C@H](NC(=O)[C@H](Cc1c[nH]c2ccccc12)NC(=O)[C@H](CCCNC(=N)N)NC(C)=O)C(=O)N[C@@H](Cc1ccccc1)C(=O)N1CCC[C@H]1C(=O)N[C@@H](C)C(=O)N[C@@H](CCCNC(=N)N)C(=O)N1CCC[C@H]1C(=O)NCC (Ac-RW[Ahp(2)]FPARP-NHEt) | 7390 nM | 2170 nM |  |
| CC(=O)N[C@@H](CCCNC(=N)N)C(=O)N[C@@H](Cc1c[nH]c2ccccc12)C(=O)N[C@H]1CCCCNC(=O)[C@@H]2CCCN2C(=O)[C@H](CCCNC(=N)N)NC(=O)[C@H](C)NC(=O)[C@@H]2CCCN2C(=O)[C@H](Cc2ccccc2)NC1=O (Ac-RWKFPARP; lactam 3-C) | 11000 nM | 3320 nM |  |
| CC(=O)N[C@@H](CCCNC(=N)N)C(=O)N[C@@H](Cc1c[nH]c2ccccc12)C(=O)N[C@H]1CCCCCCCCCNC(=O)[C@@H]2CCCN2C(=O)[C@H](CCCNC(=N)N)NC(=O)[C@H](C)NC(=O)[C@@H]2CCCN2C(=O)[C@H](Cc2ccccc2)NC1=O | 144 nM | 42.5 nM |  |
| N=C(N)NCCC[C@@H]1NC(=O)C2(CCC2)NC(=O)[C@@H]2CCCN2C(=O)[C@H](Cc2cccc(F)c2)NC(=O)[C@@H](N)CCCCCCCCNC(=O)[C@@H]2CCCN2C1=O (H-[hhhhLys][Phe(3-F)]P[Ac4c]RP; lactam 1-C) | 25.1 nM | 6.8 nM |  |
| CC(=O)N[C@@H](CCCNC(=N)N)C(=O)N[C@@H](Cc1c[nH]c2ccccc12)C(=O)N[C@H]1CCCCCCNC(=O)[C@@H]2CCCN2C(=O)[C@H](CCCNC(=N)N)NC(=O)[C@H](C)NC(=O)[C@@H]2CCCN2C(=O)[C@H](Cc2ccccc2)NC1=O | 63.3 nM | 17.5 nM |  |
| CC1(C)NC(=O)[C@@H]2CCCN2C(=O)[C@H](Cc2ccccc2)NC(=O)[C@@H](N)CCCCCCCCNC(=O)[C@@H]2CCCN2C(=O)[C@H](CCCNC(=N)N)NC1=O (H-[hhhhLys]FP[Aib]RP; lactam 1-C) | 226 nM | 67 nM |  |
| Cc1cccc(C[C@@H]2NC(=O)[C@@H](N)CCCCCCCCNC(=O)[C@@H]3CCCN3C(=O)[C@H](CCCNC(=N)N)NC(=O)C3(CCC3)NC(=O)[C@@H]3CCCN3C2=O)c1 (H-[hhhhLys][Phe(3-Me)]P[Ac4c]RP; lactam 1-C) | 1150 nM | 332 nM |  |
